Tests used:
[1] = Inhibition of Plasmodium falciparum falcipain-3 expressed in Escherichia coli
In short: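 Refolded recombinant enzyme from E. coli, 2 nM, in 100 mM sodium acetate pH 5.5 with 500 μM CHAPS and 10 mM DTT, DMSO up to 1%. H-D-Val-Leu-Arg-AFC at 150 μM final. Reaction started by enzyme addition; fluorescence monitored 1 h at room temperature. IC50 derived from percent activity plotted against inhibitor concentration.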

[2] = Inhibition of Plasmodium falciparum falcipain-2 expressed in Escherichia coli
In short: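 Recombinant E. coli-expressed, refolded enzyme at 0.25 nM in 100 mM sodium acetate pH 5.5, 500 μM CHAPS, 10 mM DTT, DMSO ≤1%. Substrate H-D-Val-Leu-Arg-AFC at 30 μM final. Inhibitor dilutions mixed with substrate, enzyme added last; fluorescence followed 1 h at room temperature. IC50 from percent activity versus concentration.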

CC(C)CN(NC(=O)c1cnc2ccccc2c1)c1nc(C#N)ncc1Cl
IC50 [1]: 126 nM
IC50 [2]: 1 nM

Cc1ccc2[nH]c(C(=O)NN(CC(C)C)c3nc(C#N)ncc3Br)cc2c1
IC50 [1]: 1530 nM
IC50 [2]: 33 nM

CC(C)CN(NC(=O)OC(C)(C)C)c1cccc(C#N)n1
IC50 [1]: > 10000 nM
IC50 [2]: 609 nM

CC(C)CN(NC(=O)OC(C)(C)C)c1cncc(C#N)n1
IC50 [1]: 1670 nM
IC50 [2]: 59 nM

CC(C)CN(NC(=O)OC(C)(C)C)c1nc(Cl)ncc1C#N
IC50 [2]: 4530 nM

CC(C)CN(NC(=O)OC(C)(C)C)c1ncc(C#N)c(Cl)n1
IC50 [1]: 990 nM
IC50 [2]: 64 nM

CC(C)CN(NC(=O)OC(C)(C)C)c1cc(C#N)ncn1
IC50 [1]: > 10000 nM
IC50 [2]: > 10000 nM

CC(C)CN(NC(=O)OC(C)(C)C)c1nccc(C#N)n1
IC50 [1]: 3570 nM
IC50 [2]: 196 nM

COc1nc(C#N)nc(N(CC(C)C)NC(=O)OC(C)(C)C)n1
IC50 [1]: 204 nM
IC50 [2]: 12 nM

CC(C)CN(NC(=O)OC(C)(C)C)c1ccnc(C#N)n1
IC50 [1]: 870 nM
IC50 [2]: 60 nM

CC(C)CN(NC(=O)OC(C)(C)C)c1nc(C#N)ncc1F
IC50 [1]: 583 nM
IC50 [2]: 24 nM

CC(C)CN(NC(=O)OC(C)(C)C)c1nc(C#N)ncc1Br
IC50 [1]: 92 nM
IC50 [2]: 3 nM

CC(C)CN(NC(=O)OC(C)(C)C)c1nc(C#N)ncc1Cl
IC50 [1]: 144 nM
IC50 [2]: 9 nM

CC(C)CN(NC(=O)OC(C)(C)C)c1nc(C#N)ncc1[N+](=O)[O-]
IC50 [1]: 26 nM
IC50 [2]: 2 nM

CC(C)CN(NC(=O)c1ccc2ccccc2c1)c1nc(C#N)ncc1Br
IC50 [1]: 645 nM
IC50 [2]: 65 nM

Cc1cnc(C#N)nc1N(CC(C)C)NC(=O)OC(C)(C)C
IC50 [1]: 1150 nM
IC50 [2]: 40 nM

CC(C)CN(NC(=O)OC(C)(C)C)c1nc(C#N)ncc1C(F)(F)F
IC50 [1]: 66 nM
IC50 [2]: 3 nM

CC(C)CN(NC(=O)OC(C)(C)C)c1nc(C#N)ncc1NCc1ccccc1
IC50 [1]: 2070 nM
IC50 [2]: 616 nM

CC(C)CN(NC(=O)OC(C)(C)C)c1nc(C#N)ncc1C#Cc1ccc(C(F)(F)F)cc1
IC50 [1]: 5330 nM
IC50 [2]: 102 nM

COc1cnc(C#N)nc1N(CC(C)C)NC(=O)OC(C)(C)C
IC50 [1]: 2390 nM
IC50 [2]: 79 nM

CC(C)CN(NC(=O)c1ccc2nccnc2c1)c1nc(C#N)ncc1Br
IC50 [1]: 1440 nM
IC50 [2]: 66 nM

CC(C)CN(NC(=O)c1ccc2ccccc2n1)c1nc(C#N)ncc1Cl
IC50 [1]: 254 nM
IC50 [2]: 6 nM

CC(C)CN(NC(=O)c1nccc2ccccc12)c1nc(C#N)ncc1Cl
IC50 [1]: 197 nM
IC50 [2]: 7 nM

CC(C)CN(NC(=O)c1cc2ccccc2cn1)c1nc(C#N)ncc1Cl
IC50 [1]: 333 nM
IC50 [2]: 7 nM

COCc1cnc(C#N)nc1N(CC(C)C)NC(=O)OC(C)(C)C
IC50 [1]: > 10000 nM
IC50 [2]: 8400 nM

CC(C)CN(NC(=O)OC(C)(C)C)c1nc(Cl)ncc1[N+](=O)[O-]
IC50 [1]: > 25000 nM
IC50 [2]: > 25000 nM

CC(C)(C)OC(=O)NN(CC1CC1)c1nc(C#N)ncc1Br
IC50 [1]: 413 nM
IC50 [2]: 7 nM

CC(C)(C)OC(=O)NN(CC1CCC1)c1nc(C#N)ncc1Br
IC50 [1]: 62 nM
IC50 [2]: 3 nM

CC(C)(C)OC(=O)NN(CC1CCCC1)c1nc(C#N)ncc1Br
IC50 [1]: 10 nM
IC50 [2]: 1 nM

CC(C)(C)OC(=O)NN(CC1CCCCC1)c1nc(C#N)ncc1Br
IC50 [1]: 146 nM
IC50 [2]: 24 nM

CC(C)CN(NC(=O)c1ccnc2ccccc12)c1nc(C#N)ncc1Cl
IC50 [1]: 44 nM
IC50 [2]: 1 nM

CC(C)CN(NC(=O)c1cc2ccccc2o1)c1nc(C#N)ncc1Br
IC50 [1]: 563 nM
IC50 [2]: 65 nM

Cc1c(C(=O)NN(CC(C)C)c2nc(C#N)ncc2Br)oc2ccccc12
IC50 [1]: 1430 nM
IC50 [2]: 223 nM

COc1ccc2oc(C(=O)NN(CC(C)C)c3nc(C#N)ncc3Br)cc2c1
IC50 [1]: 1240 nM
IC50 [2]: 183 nM

COc1cccc2cc(C(=O)NN(CC(C)C)c3nc(C#N)ncc3Br)oc12
IC50 [1]: 399 nM
IC50 [2]: 46 nM

CC1(CN(NC(=O)OC(C)(C)C)c2nc(C#N)ncc2Br)CCCCC1
IC50 [1]: 121 nM
IC50 [2]: 25 nM

CC(C)(C)OC(=O)NN(CCC1CCCCC1)c1nc(C#N)ncc1Br
IC50 [1]: 860 nM
IC50 [2]: 257 nM

CC(C)(C)OC(=O)NN(CCC1CCCC1)c1nc(C#N)ncc1Br
IC50 [1]: 504 nM
IC50 [2]: 64 nM

CC(C)(C)OC(=O)NN(Cc1ccccc1)c1nc(C#N)ncc1Br
IC50 [1]: 347 nM
IC50 [2]: 17 nM

CC(C)(C)OC(=O)NN(CCc1ccccc1)c1nc(C#N)ncc1Br
IC50 [1]: 557 nM
IC50 [2]: 93 nM

CC(C)CN(NC(=O)c1ccc2occc2c1)c1nc(C#N)ncc1Br
IC50 [1]: 69 nM
IC50 [2]: 0.7 nM

CC(C)CN(NC(=O)c1cc2ccccc2s1)c1nc(C#N)ncc1Br
IC50 [1]: 365 nM
IC50 [2]: 241 nM

Cc1ccc2sc(C(=O)NN(CC(C)C)c3nc(C#N)ncc3Br)cc2c1
IC50 [1]: 748 nM
IC50 [2]: 6 nM

CC(C)CN(NC(=O)c1ccc2sccc2c1)c1nc(C#N)ncc1Br
IC50 [1]: 154 nM
IC50 [2]: 1 nM

CC(C)CN(NC(=O)c1cc2ccccc2[nH]1)c1nc(C#N)ncc1Br
IC50 [1]: 641 nM
IC50 [2]: 15 nM

CC(C)(C)OC(=O)NN(CC1CC=CC1)c1nc(C#N)ncc1Br
IC50 [1]: 35 nM
IC50 [2]: 2 nM

CC(C)(C)OC(=O)NN(CC1CC=CCC1)c1nc(C#N)ncc1Br (configuration not stated)
IC50 [1]: 41 nM
IC50 [2]: 2 nM

CC(C)(C)OC(=O)NN(CCC1C=CCC1)c1nc(C#N)ncc1Br (configuration not stated)
IC50 [1]: 311 nM
IC50 [2]: 12 nM

CC(C)(C)OC(=O)NN(c1nc(C#N)ncc1Br)C1CCC1
IC50 [1]: 297 nM
IC50 [2]: 13 nM

CC(C)(C)OC(=O)NN(c1nc(C#N)ncc1Br)C1CCCC1
IC50 [1]: 56 nM
IC50 [2]: 9 nM

CC(C)(C)OC(=O)NN(c1nc(C#N)ncc1Br)C1CCCCC1
IC50 [1]: 8 nM
IC50 [2]: 1 nM

CC(C)CN(NC(=O)c1cc2cc(OCc3ccccc3)ccc2[nH]1)c1nc(C#N)ncc1Br
IC50 [1]: 4650 nM
IC50 [2]: 103 nM

Cc1c(C(=O)NN(CC(C)C)c2nc(C#N)ncc2Br)n(C)c2ccccc12
IC50 [1]: 311 nM
IC50 [2]: 4 nM

CC(C)CN(NC(=O)c1cccc2cc[nH]c12)c1nc(C#N)ncc1Br
IC50 [1]: 342 nM
IC50 [2]: 3 nM

CC(C)CN(NC(=O)c1onc2ccccc12)c1nc(C#N)ncc1Br
IC50 [1]: > 10000 nM
IC50 [2]: 604 nM

CC(C)(C)OC(=O)NN(c1nc(C#N)ncc1Br)C1CCCC1(C)C (configuration not stated)
IC50 [1]: 447 nM
IC50 [2]: 34 nM

CC1CCC(N(NC(=O)OC(C)(C)C)c2nc(C#N)ncc2Br)C1 (configuration not stated)
IC50 [1]: 53 nM
IC50 [2]: 3 nM

CC(C)(C)OC(=O)NN(c1nc(C#N)ncc1Br)C1CC=CC1
IC50 [1]: 21 nM
IC50 [2]: 2 nM

CC(C)(C)OC(=O)NN(CC1CCCO1)c1nc(C#N)ncc1Br (configuration not stated)
IC50 [1]: 112 nM
IC50 [2]: 14 nM

CC(C)CN(NC(=O)c1nc2ccccc2s1)c1nc(C#N)ncc1Cl
IC50 [1]: 112 nM
IC50 [2]: 2 nM

CC(C)CN(NC(=O)c1ccc2[nH]cnc2c1)c1nc(C#N)ncc1Cl
IC50 [1]: 93 nM
IC50 [2]: 0.5 nM

Cc1nc2cc(C(=O)NN(CC(C)C)c3nc(C#N)ncc3Br)ccc2[nH]1
IC50 [1]: 27 nM
IC50 [2]: 0.2 nM

CC(C)CN(NC(=O)c1ccc2[nH]nnc2c1)c1nc(C#N)ncc1Br
IC50 [1]: 40 nM
IC50 [2]: 0.2 nM

Cc1c(C(=O)NN(CC(C)C)c2nc(C#N)ncc2Br)oc2cccnc12
IC50 [1]: 73 nM
IC50 [2]: 2 nM

CC1OCCC1N(NC(=O)OC(C)(C)C)c1nc(C#N)ncc1Br (configuration not stated)
IC50 [1]: 98 nM
IC50 [2]: 7 nM

CC(C)(C)OC(=O)NN(CC1CCOCC1)c1nc(C#N)ncc1Br
IC50 [1]: 85 nM
IC50 [2]: 8 nM

CC(C)(C)OC(=O)NN(Cc1ccco1)c1nc(C#N)ncc1Br
IC50 [1]: 140 nM
IC50 [2]: 8 nM

CC(C)(C)OC(=O)NN(Cc1ccoc1)c1nc(C#N)ncc1Br
IC50 [1]: 183 nM
IC50 [2]: 60 nM

CC(C)(C)OC(=O)NN(c1nc(C#N)ncc1Br)C1CCOCC1
IC50 [1]: 28 nM
IC50 [2]: 2 nM

CC(C)CN(NC(=O)c1cccc2c1Cc1ccccc1-2)c1nc(C#N)ncc1Br
IC50 [1]: 329 nM
IC50 [2]: 4 nM

CC(C)CN(NC(=O)c1cccc2c1-c1ccccc1C2=O)c1nc(C#N)ncc1Br
IC50 [1]: 67 nM
IC50 [2]: 2 nM

CC(C)CN(NC(=O)c1cccc2c1C(=O)c1ccccc1-2)c1nc(C#N)ncc1Br
IC50 [1]: 831 nM
IC50 [2]: 25 nM

CC(C)CN(NC(=O)c1ccc(-c2ccccc2)cc1)c1nc(C#N)ncc1Br
IC50 [1]: 1460 nM
IC50 [2]: 28 nM

CC(C)(C)OC(=O)NN(c1nc(C#N)ncc1Br)C1CCN(C(=O)OCc2ccccc2)CC1
IC50 [1]: 38 nM
IC50 [2]: 2 nM

CC(C)(C)OC(=O)NN(c1nc(C#N)ncc1Br)C1CCN(C(=O)OC(C)(C)C)CC1
IC50 [1]: 135 nM
IC50 [2]: 26 nM

CC(C)N1CCC(N(NC(=O)OC(C)(C)C)c2nc(C#N)ncc2Br)CC1
IC50 [1]: 5240 nM
IC50 [2]: 902 nM

CC(=O)N1CCC(N(NC(=O)OC(C)(C)C)c2nc(C#N)ncc2Br)CC1
IC50 [1]: 33 nM
IC50 [2]: < 0.5 nM

CC(=O)N[C@H]1CC[C@H](N(NC(=O)OC(C)(C)C)c2nc(C#N)ncc2Br)CC1
IC50 [1]: 67 nM
IC50 [2]: 7 nM

CC(C)CN(NC(=O)c1ccc(C(=O)c2ccccc2)cc1)c1nc(C#N)ncc1Br
IC50 [1]: 115 nM
IC50 [2]: 3 nM

CC(C)CN(NC(=O)c1ccc(Oc2ccccc2)cc1)c1nc(C#N)ncc1Br
IC50 [1]: 896 nM
IC50 [2]: 8 nM

CC(C)CN(NC(=O)c1cccc(Oc2ccccc2)c1)c1nc(C#N)ncc1Br
IC50 [1]: 116 nM
IC50 [2]: 4 nM

CC(C)CN(NC(=O)c1ccccc1Oc1ccccc1)c1nc(C#N)ncc1Br
IC50 [1]: 66 nM
IC50 [2]: 5 nM

CC(C)CN(NC(=O)c1cccc(-c2ccccc2)c1)c1nc(C#N)ncc1Br
IC50 [1]: 37 nM
IC50 [2]: 1 nM

CC(C)CN(NC(=O)c1ccc(Cc2ccccc2)cc1)c1nc(C#N)ncc1Cl
IC50 [1]: 962 nM
IC50 [2]: 18 nM
